The source made the active and inactive calls. The rule behind the calls is not given here. Bounds are passed on as bounds.

This note sets out measurements from ChEMBL document CHEMBL1156567, “Sulindac derivatives that activate the peroxisome proliferator-activated receptor gamma but lack cyclooxygenase inhibition” (J Med Chem, 2008).

Experiment [1] deals with T1, Peroxisome proliferator-activated receptor gamma (Homo sapiens, UniProt P37231).
T1 sequence (P37231 whole entry): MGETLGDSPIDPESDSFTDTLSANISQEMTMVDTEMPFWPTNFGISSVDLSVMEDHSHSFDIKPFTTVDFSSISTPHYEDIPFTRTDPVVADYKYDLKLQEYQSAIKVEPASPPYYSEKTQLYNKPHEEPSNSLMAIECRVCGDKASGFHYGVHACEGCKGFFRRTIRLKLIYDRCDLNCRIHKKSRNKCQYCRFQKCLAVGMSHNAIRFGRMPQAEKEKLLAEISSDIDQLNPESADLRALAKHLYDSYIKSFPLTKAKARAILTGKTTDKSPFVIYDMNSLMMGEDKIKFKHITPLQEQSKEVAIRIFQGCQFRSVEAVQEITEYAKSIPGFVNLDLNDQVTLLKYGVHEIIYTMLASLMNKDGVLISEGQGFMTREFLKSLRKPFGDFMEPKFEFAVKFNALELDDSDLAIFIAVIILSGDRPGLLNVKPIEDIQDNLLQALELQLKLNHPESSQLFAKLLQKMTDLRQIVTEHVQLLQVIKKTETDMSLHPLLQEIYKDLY
The experiment in a line: (§1) Agonist activity at PPARgamma expressed in human HCA7 cells assessed as induction of peroxisome proliferator response element after 12 hrs by luciferase reporter assay. The class given is functional, cell-based. On the technique in general: Reporter assays use an easily measured gene product as a stand-in for the process of interest.

Experiment [2] has as its target Prostaglandin G/H synthase 1 (Homo sapiens) (UniProt P23219). The experiment in a line: Inhibition of cyclooxygenase 1 upto 4 uM.
Experiment [3] concerns the target T2, Peroxisome proliferator-activated receptor gamma (Homo sapiens) (UniProt P37231).
T2 sequence (whole entry): T1 sequence (P37231 whole entry)
The experiment is described as §1. The class given is functional, cell-based.

Experiment [4] deals with T2, Peroxisome proliferator-activated receptor gamma (Homo sapiens). The experiment in a line: Displacement of [3H]troglitazone from human PPARgamma ligand binding domain expressed in Escherichia coli by scintillation proximity assay. In short, it runs like this: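 His-tagged human PPARγ-LBD from E. coli, biotinylated and bound to streptavidin SPA beads. Competition against 50 nM 3H-troglitazone with rising unlabeled compound. Buffer 50 mM HEPES pH 7, 50 mM KCl, 5 mM CHAPS, BSA, no dithiothreitol.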
On the technique in general: In a radioligand displacement assay an active substance lowers the binding of a labelled ligand.

For experiment [5] the target is unchanged. In words: Stimulation of PPARgamma binding to P32-labeled peroxisome proliferator response element in human HCA7 cells nuclear extracts after 30 mins by electrophoretic mobility shift assay. The class given is cell-based. The method, boiled down: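 HCA7 cells treated with vehicle or 0.1–1 μM for 30 min, then nuclear extracts prepared. 5 μg nuclear protein preincubated 10 min at 25 °C in HEPES pH 7.9, glycerol, BSA, poly(dI·dC). 32P-labeled PPRE oligonucleotide added for 20 min at 25 °C. Specificity checked by 100-fold unlabeled or mutant competitor and PPARγ antibody supershift. Run on 4% native PAGE, read by autoradiography.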

For experiment [6] the target is unchanged. In words: Agonist activity at PPARgamma in human HCA7 cells assessed as induction of L-FABP expression after 24 hrs by Western blotting. The format is functional, cell-based. In short, it runs like this:
(§2)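 HCA7 cells (DMEM, 10% FBS) treated 0–1 μM for 24 h. Lysates made in Tween 20/protease-inhibitor buffer, sonicated and cleared at 10000g. Protein measured by BCA, 100 μg/lane run on 12.5% SDS-PAGE. Blotted to nitrocellulose, probed for L-FABP, aP2 and β-actin, HRP secondary with ECL detection.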
On the technique in general: A western blot detects proteins with antibodies after separation by electrophoresis.

Experiment [7] has the same target. In words: Agonist activity at PPARgamma in human HCA7 cells assessed as induction of aP2 expression after 24 hrs by Western blotting. The class given is functional, cell-based. The method, boiled down:
as §2

For experiment [8] the target is unchanged. The experiment in a line: Agonist activity at PPARgamma in human HCA7 cells assessed as induction of L-FABP expression after 24 hrs by Western blotting in presence of GW-9662. The class given is functional, cell-based. In short, it runs like this: (§3)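 HCA7 cells given vehicle, the agonist, the antagonist alone, or both together for 24 h. Lysate protein 100 μg/lane on 12.5% SDS-PAGE, transferred to nitrocellulose. Immunoblot probed for L-FABP, aP2 and β-actin with ECL detection.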

Experiment [9] has the same target. In words: Agonist activity at PPARgamma in human HCA7 cells assessed as induction of aP2 expression after 24 hrs by Western blotting in presence of GW-9662. The class given is functional, cell-based. The method, boiled down: as §3
The test system of a further experiment is 3T3-L1. The experiment in a line: Induction of triglyceride accumulation in mouse 3T3L1 cells at 1 uM after 48 hrs. The format is functional, cell-based. In short, it runs like this:
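Mouse 3T3-L1 cells in DMEM with 10% calf serum, grown to 60% confluence. Differentiation started with 0.1% IBMX plus 1.0% dexamethasone for 48 h. Then 2 days in growth medium with 10 μg/mL human insulin plus compound, then fresh growth medium for 48 h. Lipid droplets stained with Oil Red O and imaged at 200×.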

Experiment [10] addresses T2, Peroxisome proliferator-activated receptor gamma (Homo sapiens). In words: Agonist activity at PPARgamma in human HCA7 cells expressing shRNA assessed as induction of peroxisome proliferator response element at 1 uM after 12 hrs by luciferase reporter assay. The class given is functional, cell-based. The method, boiled down:
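HCA7 lines stably carrying control or PPARγ/α/δ shRNA (nucleofection, puromycin selection). Cells at 40% confluence co-transfected with 1.8 μg PPRE-luciferase and 0.2 μg pSVβgal using Lipofectamine 2000. After 6 h, growth medium for 16 h, then 12 h compound in serum-free medium. Luciferase normalized to β-galactosidase; means, SD, n = 6; Student's t test.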

Experiment [11] concerns the target T3, Peroxisome proliferator-activated receptor delta (Homo sapiens) (UniProt Q03181).
T3 sequence (whole entry): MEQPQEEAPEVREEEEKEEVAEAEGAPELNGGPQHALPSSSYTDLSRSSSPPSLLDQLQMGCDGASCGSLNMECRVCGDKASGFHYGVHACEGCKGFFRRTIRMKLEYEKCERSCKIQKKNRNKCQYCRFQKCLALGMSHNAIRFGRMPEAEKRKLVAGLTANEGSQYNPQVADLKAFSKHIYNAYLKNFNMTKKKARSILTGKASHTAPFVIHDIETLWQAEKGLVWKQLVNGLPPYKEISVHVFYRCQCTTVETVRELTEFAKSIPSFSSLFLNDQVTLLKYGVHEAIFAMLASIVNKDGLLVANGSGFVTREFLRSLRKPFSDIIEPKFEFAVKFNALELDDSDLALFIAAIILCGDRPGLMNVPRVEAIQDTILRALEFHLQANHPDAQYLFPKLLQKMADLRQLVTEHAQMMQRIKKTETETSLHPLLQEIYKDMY
The experiment in a line: Agonist activity at PPARdelta in human HCA7 cells assessed as induction of peroxisome proliferator response element at 1 uM after 12 hrs by luciferase reporter assay. The class given is functional, cell-based. The method, boiled down:
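HCA7 human colon cancer cells (which express PPARα, δ and γ) grown in DMEM with 10% FBS to 40% confluence. Transfected with 1.8 μg PPRE-luciferase plus 0.2 μg pSVβgal using Lipofectamine 2000. After 6 h, growth medium for 16 h, then compound in serum-free medium for 12 h. Luciferase normalized to β-galactosidase; n = 6.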

In experiment [12] the target is T3, Peroxisome proliferator-activated receptor delta (Homo sapiens). The experiment in a line: Agonist activity at PPARdelta in human HCA7 cells expressing shRNA assessed as induction of peroxisome proliferator response element at 1 uM after 12 hrs by luciferase reporter assay. The class given is functional, cell-based. In short, it runs like this:
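Stable HCA7 lines made by nucleofection with control shRNA or shRNAs to PPARγ, α or δ, then puromycin-selected; silencing checked by immunoblot. Cells transfected with 1.8 μg PPRE-luciferase plus 0.2 μg pSVβgal (Lipofectamine 2000). Medium change after 6 h, growth medium for 16 h, then 1 μM compound serum-free for 12 h. Luciferase normalized to β-galactosidase; n = 6.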

Prostaglandin G/H synthase 1 (Homo sapiens), sequence (P23219 whole entry): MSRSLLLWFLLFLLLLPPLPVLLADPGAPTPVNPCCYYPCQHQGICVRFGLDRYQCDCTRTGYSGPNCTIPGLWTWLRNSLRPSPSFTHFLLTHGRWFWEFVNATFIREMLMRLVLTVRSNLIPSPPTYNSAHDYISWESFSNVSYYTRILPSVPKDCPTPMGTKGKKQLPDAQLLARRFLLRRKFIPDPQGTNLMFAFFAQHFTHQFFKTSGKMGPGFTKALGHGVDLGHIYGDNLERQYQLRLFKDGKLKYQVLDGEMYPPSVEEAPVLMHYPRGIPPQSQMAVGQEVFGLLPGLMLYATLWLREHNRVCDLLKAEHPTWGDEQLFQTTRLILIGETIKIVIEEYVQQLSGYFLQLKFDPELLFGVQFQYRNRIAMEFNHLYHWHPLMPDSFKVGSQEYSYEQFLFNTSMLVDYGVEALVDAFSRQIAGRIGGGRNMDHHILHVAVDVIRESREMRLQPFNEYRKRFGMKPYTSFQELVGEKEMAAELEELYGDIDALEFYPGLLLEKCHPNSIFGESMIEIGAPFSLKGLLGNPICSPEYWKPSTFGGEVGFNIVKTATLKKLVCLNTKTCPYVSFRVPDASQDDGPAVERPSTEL

As usually defined, the EC50 is the concentration that produces a half-maximal response. For `O=C(O)CC1=C/C(=C\c2ccc3ccccc3c2)c2ccc(F)cc21`, in experiment [1], the EC50 was 1200 nM. The outcome in experiment [2] was inactive.

On to `C#Cc1ccc(/C=C2\C=C(CC(=O)O)c3cc(F)ccc32)cc1`, for which the EC50 in experiment [1] was determined as 1100 nM. For the same compound, the outcome in experiment [2] was inactive.

Turning to `CC(C)(C)Oc1ccc(/C=C2\C=C(CC(=O)O)c3cc(F)ccc32)cc1`, the 50% effective concentration (EC50) in [1] was 1900 nM. Besides, the outcome in experiment [2] was inactive.

As to `COc1ccc(/C=C2\C=C(CC(=O)O)c3cc(F)ccc32)cc1`, the EC50 in [1] is 1300 nM. Besides, the result in experiment [2] was inactive.

As to `O=C(O)CC1=C/C(=C\c2ccc(C(=O)O)cc2)c2ccc(F)cc21`, the EC50 in [1] was > 10000 nM. The result in experiment [2] was inactive.

On to `CSc1ccc(-c2ccc(/C=C3\C=C(CC(=O)O)c4cc(F)ccc43)cc2)cc1`, for which the EC50 in [1] was found to be 1500 nM. In addition, the outcome in [2] was inactive.

On to `CSc1ccc(/C=C2\C=C(CC(=O)O)c3cc(F)ccc32)cc1`, for which the 50% effective concentration (EC50) in experiment [1] was 700 nM. Further, the result in experiment [2] was inactive.

Turning to `O=C(O)CC1=C/C(=C\c2ccc(-c3ccccc3)cc2)c2ccc(F)cc21`, in [1], the EC50 worked out at 100 nM. Also, in [2], the result was inactive.

Turning to `O=C(O)CC1=CCc2ccc(F)cc21`, the 50% effective concentration (EC50) in experiment [1] was > 10000 nM. Further, the result in experiment [2] was inactive.

Turning to `O=C(O)CC1=C/C(=C\c2ccc(SC(F)(F)F)cc2)c2ccc(F)cc21`, the EC50 in [1] amounted to 200 nM. For the same compound, the result in [2] was inactive.

For the compound `O=C(O)CC1=C/C(=C\c2ccc(C(F)(F)F)cc2)c2ccc(F)cc21`, in experiment [1], the concentration for a half-maximal effect (EC50) came to 2500 nM. The outcome in experiment [2] was inactive.

With `O=C(O)CC1=C/C(=C\c2ccc(Br)cc2)c2ccc(F)cc21`, the EC50 in [1] is 1100 nM. Further, the result in experiment [2] was inactive.

Take `O=C(O)CC1=C/C(=C\c2ccc3nccnc3c2)c2ccc(F)cc21`: in [1], the concentration giving a half-maximal response (EC50) is > 10000 nM. Further, the result in experiment [2] was inactive.

As for `O=C(O)CC1=C/C(=C\c2cccc3ccccc23)c2ccc(F)cc21`, in [3], the Activity result is “Dose-dependent effect”. The concentration for a half-maximal effect (EC50) in experiment [1] amounted to 100 nM. The outcome in [2], in experiment [8], in experiment [9], in experiment [10] and in experiment [12] was inactive. In addition, the outcome (in experiment [4]; in [5]; in [6]; in experiment [7]; in the experiment on 3T3-L1; in [11]) was Active.

Regarding `O=C(O)CC1=C/C(=C\c2ccc(F)c3ccccc23)c2ccc(F)cc21`, the EC50 in [1] was found to be 100 nM. Besides, the outcome in experiment [2] was inactive.

Regarding `[N-]=[N+]=NCc1ccc(/C=C2\C=C(CC(=O)O)c3cc(F)ccc32)cc1`, the EC50 in [1] worked out at 900 nM. Further, the outcome in experiment [2] was inactive.

As for `O=C(O)CC1=C/C(=C\c2ccccc2)c2ccc(F)cc21`, in experiment [1], the EC50 amounted to 1700 nM. The outcome in experiment [2] was inactive.

With `CSc1ccc(/C=C2/C(C)=C(CC(=O)O)c3cc(F)ccc32)cc1`, in experiment [2], the outcome was inactive.

Turning to `Cc1ccc(/C=C2\C=C(CC(=O)O)c3cc(F)ccc32)cc1`, the EC50 in experiment [1] worked out at 2400 nM. The outcome in [2] was inactive.

Take `O=C(O)CC1=C/C(=C\c2ccc(-c3ccc(F)cc3F)cc2)c2ccc(F)cc21`: in experiment [1], the EC50 came out at 100 nM. In experiment [2], the result was inactive.

In the case of `CS(=O)(=O)c1ccc(/C=C2\C=C(CC(=O)O)c3cc(F)ccc32)cc1`, the EC50 in experiment [1] was > 10000 nM. In addition, the result in [2] was inactive.

Take `O=C(O)CC1=C/C(=C\c2cccc3cccnc23)c2ccc(F)cc21`: the EC50 in [1] was found to be 1500 nM. Further, in experiment [2], the outcome was inactive.

In the case of `C[S+]([O-])c1ccc(/C=C2\C=C(CC(=O)O)c3cc(F)ccc32)cc1` (stereo unspecified), in experiment [1], the half-maximal effective concentration (EC50) is > 10000 nM. Besides, in [2], the outcome was inactive.
